From ChEMBL document CHEMBL1821560, “Inhibitors of androgen receptor activation function-2 (AF2) site identified through virtual screening” (J Med Chem, 2011)
The source made the active and inactive calls. No cut-off for these calls is given here.

Columns and labels:
[1] = target: T1, Androgen receptor (Rattus norvegicus) (UniProt P15207); assay: Displacement of androgen from His-GST tagged rat AR hormone binding site at 10 uM assessed as decrease in fluorescence polarization
T1 sequence (whole entry): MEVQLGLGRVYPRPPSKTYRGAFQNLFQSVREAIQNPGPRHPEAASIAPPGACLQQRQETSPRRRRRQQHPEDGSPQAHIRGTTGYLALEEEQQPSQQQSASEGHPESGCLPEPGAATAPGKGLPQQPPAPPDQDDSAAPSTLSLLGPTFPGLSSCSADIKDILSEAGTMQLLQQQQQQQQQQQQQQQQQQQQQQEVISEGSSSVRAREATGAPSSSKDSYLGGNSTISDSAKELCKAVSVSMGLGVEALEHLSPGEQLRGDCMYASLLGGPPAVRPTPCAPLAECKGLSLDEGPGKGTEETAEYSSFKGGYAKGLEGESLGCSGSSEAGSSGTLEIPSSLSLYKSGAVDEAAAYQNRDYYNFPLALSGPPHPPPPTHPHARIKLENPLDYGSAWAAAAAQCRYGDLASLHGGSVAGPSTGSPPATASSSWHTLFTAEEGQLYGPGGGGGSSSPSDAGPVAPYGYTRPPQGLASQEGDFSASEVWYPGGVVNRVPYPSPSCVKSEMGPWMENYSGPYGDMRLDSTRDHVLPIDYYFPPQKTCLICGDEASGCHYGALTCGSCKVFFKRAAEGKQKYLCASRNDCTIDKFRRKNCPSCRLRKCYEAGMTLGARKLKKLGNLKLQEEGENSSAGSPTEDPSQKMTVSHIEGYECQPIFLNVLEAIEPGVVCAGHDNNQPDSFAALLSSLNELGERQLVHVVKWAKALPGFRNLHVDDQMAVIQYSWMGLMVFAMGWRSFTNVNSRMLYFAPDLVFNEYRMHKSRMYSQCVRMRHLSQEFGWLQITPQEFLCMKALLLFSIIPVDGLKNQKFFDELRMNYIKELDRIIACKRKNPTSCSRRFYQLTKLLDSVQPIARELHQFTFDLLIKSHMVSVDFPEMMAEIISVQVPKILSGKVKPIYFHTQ
Method in brief: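 Hormone-site competition run with Polar Screen Androgen Receptor Competitor Green kit per manufacturer's protocol; compounds tested at 10 μM.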

[2] = target: T2, Androgen receptor (Homo sapiens, UniProt P10275); assay: (§1) Displacement of SRC2-3 peptide from human AR ligand binding site expressed in Escherichia coli BL21 by AF2 FP assay
T2 sequence (P10275 whole entry): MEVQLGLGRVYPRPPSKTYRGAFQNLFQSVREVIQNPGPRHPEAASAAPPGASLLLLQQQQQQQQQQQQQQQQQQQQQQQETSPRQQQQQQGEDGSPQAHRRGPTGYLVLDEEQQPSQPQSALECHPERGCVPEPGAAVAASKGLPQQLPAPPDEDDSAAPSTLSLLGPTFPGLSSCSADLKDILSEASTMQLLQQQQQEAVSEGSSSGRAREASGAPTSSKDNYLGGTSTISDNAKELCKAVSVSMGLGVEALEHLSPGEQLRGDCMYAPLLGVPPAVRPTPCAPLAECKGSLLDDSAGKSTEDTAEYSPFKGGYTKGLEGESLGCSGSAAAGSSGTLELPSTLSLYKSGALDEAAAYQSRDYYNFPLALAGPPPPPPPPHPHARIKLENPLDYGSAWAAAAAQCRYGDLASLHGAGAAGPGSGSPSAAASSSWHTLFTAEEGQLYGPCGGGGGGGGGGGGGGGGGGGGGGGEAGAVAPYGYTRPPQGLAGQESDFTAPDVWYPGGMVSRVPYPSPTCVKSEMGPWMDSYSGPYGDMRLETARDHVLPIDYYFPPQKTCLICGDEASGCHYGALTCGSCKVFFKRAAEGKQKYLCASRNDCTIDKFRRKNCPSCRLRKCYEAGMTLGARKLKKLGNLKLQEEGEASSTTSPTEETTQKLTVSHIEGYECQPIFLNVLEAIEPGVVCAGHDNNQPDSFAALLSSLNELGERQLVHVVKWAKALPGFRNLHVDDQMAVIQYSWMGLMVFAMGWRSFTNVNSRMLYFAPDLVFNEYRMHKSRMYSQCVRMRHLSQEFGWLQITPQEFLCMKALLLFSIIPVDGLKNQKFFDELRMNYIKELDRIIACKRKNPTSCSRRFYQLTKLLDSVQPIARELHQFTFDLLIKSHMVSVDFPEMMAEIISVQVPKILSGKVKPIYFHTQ
Method in brief: (§2)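 Purified AR LBD (2 μM) with FITC-SRC2-3 peptide (5 nM), compound 0–200 μM, in 25 mM HEPES pH 7.5, 50 mM NaCl, 0.01% NP-40, 2 μM DHT; 2 h incubation, FP read at ex 485/em 530 nm. Triplicate, means ± SD; IC50 by nonlinear four-parameter fit, Ki via Kenakin equation.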

[3] = target: T3, Androgen receptor (Homo sapiens) (UniProt P10275); assay: as §1; method in brief: as §2
T3 sequence (whole entry): T2 sequence (P10275 whole entry)

[4] = target: T2, Androgen receptor; assay: (§3) Inhibition of human AR AF2 site expressed in human LNCap cells coexpressing eGFP -ARR2PB assessed as inhibition of transcriptional activity; type: cell-based
Method in brief: (§4)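 LNCaP cells stably carrying eGFP under androgen-responsive ARR2PB promoter, kept 5 days in phenol-red-free RPMI 1640 with 5% CSS, then plated at 35 000 cells/well with 0.1 nM R1881 plus compound 0–100 μM; after 3 days eGFP fluorescence read (ex 485, em 535 nm).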

[5] = target: T3, Androgen receptor (Homo sapiens); assay: as §3; type: cell-based; method in brief: as §4
[6] = test system: LNCaP; assay: Cytotoxicity against human LNCAP cells at 50 uM assessed as cell viability after 72 hrs by MTS assay; type: functional
Method in brief: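 LN-ARR2PBeGFP LNCaP cells exposed to compound for 72 h, then MTS reagent added and incubated 2 h at 37 °C in 5% CO2; absorbance read-out of proliferation/viability.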

Row | Structure (SMILES) | inhibition [1] | IC50 [2] | inhibition [3] | IC50 [4] | inhibition [5] | viability at 50 µM [6]
1 | CC1=NN(c2ccccc2)C(=O)/C1=N\Nc1ccc(C(=O)O)c(O)c1 | inactive | 26 µM | Dose-dependent effect | 33.4 µM | Dose-dependent effect | 50.9%
2 | CCOc1cc(C2Nc3cccc4cccc(c34)N2)ccc1O | inactive | 31.5 µM |  | 11.1 µM |  | 122%
3 | Oc1ccc(C2Nc3cccc4cccc(c34)N2)cc1 | inactive | 30.7 µM |  | 5.9 µM |  | 106%
4 | COc1cc(C2Nc3cccc4cccc(c34)N2)ccc1O | inactive | 32.9 µM |  | 4.6 µM |  | 129%
5 | Oc1ccc(C2Nc3cccc4cccc(c34)N2)cc1O | inactive | 30.6 µM | Dose-dependent effect | 18.6 µM | Dose-dependent effect | 121%
6 | COc1ccc(C2Nc3cccc4cccc(c34)N2)cc1O | inactive | 8.2 µM | Dose-dependent effect | 34.4 µM | Dose-dependent effect | 145%
